These results are taken from ChEMBL document CHEMBL1123211, “Correspondence analysis applied to steroid receptor binding” (J Med Chem, 1986).

Where only a bound is given, the exact number is not on record here.

The target in the experiment is T1, Glucocorticoid receptor (Homo sapiens) (UniProt P04150).
T1 sequence (whole entry): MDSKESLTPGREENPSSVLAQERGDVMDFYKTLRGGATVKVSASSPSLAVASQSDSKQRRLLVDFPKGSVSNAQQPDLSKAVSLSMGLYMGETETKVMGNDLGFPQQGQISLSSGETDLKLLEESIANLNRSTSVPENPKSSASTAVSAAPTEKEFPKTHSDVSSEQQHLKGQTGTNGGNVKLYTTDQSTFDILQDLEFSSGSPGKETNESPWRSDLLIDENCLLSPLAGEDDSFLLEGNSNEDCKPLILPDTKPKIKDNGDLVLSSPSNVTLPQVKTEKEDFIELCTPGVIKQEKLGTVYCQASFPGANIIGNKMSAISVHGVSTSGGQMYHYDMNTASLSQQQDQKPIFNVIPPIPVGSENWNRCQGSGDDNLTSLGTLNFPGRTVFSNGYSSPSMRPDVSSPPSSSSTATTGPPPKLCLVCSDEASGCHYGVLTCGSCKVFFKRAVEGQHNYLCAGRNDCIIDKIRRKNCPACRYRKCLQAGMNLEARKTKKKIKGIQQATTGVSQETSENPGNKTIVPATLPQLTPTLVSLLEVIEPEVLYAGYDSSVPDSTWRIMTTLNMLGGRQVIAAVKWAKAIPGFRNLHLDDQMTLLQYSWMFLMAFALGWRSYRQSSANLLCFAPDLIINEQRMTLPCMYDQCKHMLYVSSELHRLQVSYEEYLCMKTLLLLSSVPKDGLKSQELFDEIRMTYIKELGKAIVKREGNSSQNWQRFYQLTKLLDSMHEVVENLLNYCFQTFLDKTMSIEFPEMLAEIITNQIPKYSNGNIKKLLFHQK
Briefly: Relative binding affinity against glucocorticoid receptor. The procedure, abridged:
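Competitive binding: each steroid incubated with receptor-containing cytosol and a radiolabelled marker selective for the receptor. Bound radioactivity separated by dextran-coated charcoal adsorption. The unlabelled radioligand standard curve used 9-10 concentrations; test steroids used 5-6. RBA = 100 × (radioligand conc for 50% displacement ÷ steroid conc for 50% displacement), with reference hormone set to 100. Mean of ≥3 experiments.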
On to `CC1=C2CCC3C(=C2CCC1=O)C=CC1(C)C3CC[C@]1(C)O` (stereo partly specified), for which the Relative binding affinity is 0.5. Regarding `CC12C=CC3=C4CCC(=O)C=C4CCC3C1CCC2=O` (stereo unspecified), the Relative binding affinity was < 0.1. Regarding `CC12C=CC3=C4CCC(=O)C=C4CCC3C1CCC2` (stereo unspecified), the Relative binding affinity was found to be 0.5. Turning to `CC12C=CC3=C4CCCC=C4CCC3C1CC[C@]2(C)O` (stereo partly specified), the Relative binding affinity turned out to be 0.3. On to `C[C@@H]1CC2=CC(=O)CC[C@@H]2[C@H]2CC[C@@]3(C)[C@@H](CC[C@]3(C)O)[C@@H]21`, for which the Relative binding affinity came to 1.4. The compound `CC(=O)[C@@]1(C)CCC2C3CCC4=CC(=O)CCC4C3CCC21C` (stereo partly specified) showed a Relative binding affinity of 0.7. Consider `CC1(C)CC2C(=C3CCC(=O)C=C31)C=CC1(C)C2CC[C@]1(C)O` (stereo partly specified), for which the Relative binding affinity was 1.2. As to `C#C[C@]1(O)CC[C@H]2[C@@H]3CCC4=CC(=O)CCC4=C3C=C[C@@]21CC`, the Relative binding affinity came out at 77.

As to `CC12CCC3=C4CCC(=O)C=C4CCC3C1CC[C@]2(C)O` (stereo partly specified), the Relative binding affinity is 6. `C#C[C@]1(O)CC[C@H]2[C@@H]3CCC4=CC(=O)CCC4=C3C=C[C@@]21C` came in with a Relative binding affinity of 11. Take `C#C[C@]1(O)CCC2C3CCC4=CC(=O)CCC4=C3CCC21CC` (stereo partly specified): the Relative binding affinity was found to be 17.

In turn, `C#C[C@]1(O)CCC2C3CCC4=CC(=O)CCC4=C3C=CC21CCC` (stereo partly specified) returned a Relative binding affinity of 6.4. `CC(=O)[C@H]1CCC2C3CCC4=CC(=O)CCC4=C3CCC21C` (stereo partly specified) displayed a Relative binding affinity of 5.1. To `CCC12CCC3C4CCC(=O)C=C4CCC3C1CC[C@@H]2O` (stereo partly specified) belongs 2.1; to `C[C@]1(O)CC[C@H]2[C@@H]3CCC4=CC(=O)CCC4=C3C=C[C@@]21C` (stereo in doubt; 39), 26; to `C#C[C@]1(O)CCC2C3CCC4=CC(=O)CCC4=C3CCC21CCC` (stereo partly specified), 5.5. Under `CCCC12C=CC3=C4CCC(=O)C=C4CCC3C1CC[C@@H]2O` (stereo partly specified) stands 6; under `CC12CCC3C4CCC(=O)C=C4CCC3C1CC[C@@]21CCC(=O)O1` (stereo partly specified), 0.1; under `CCC12C=CC3=C4CCC(=O)C=C4CCC3C1CC[C@@H]2O` (stereo partly specified), 20.

Regarding `C[C@@H]1CC2=CC(=O)CCC2=C2C=CC3(C)C(CC[C@]3(C)O)C21` (stereo partly specified), the Relative binding affinity came to 22. For `C#C[C@]1(O)CCC2C3CCC4=CC(=O)CCC4C3CCC21CC` (stereo partly specified), the Relative binding affinity is 14. As to `C[C@]12CCC3=C4CCC(=O)C=C4CC[C@H]3[C@@H]1CC[C@@H]2O`, the Relative binding affinity turned out to be 1.6. Take `CC12C=CC3=CCCCC3C1CC[C@]2(C)O` (stereo partly specified): the Relative binding affinity turned out to be 38. Under `CC(=O)[C@H]1CCC2C3CCC4=CC(=O)CCC4=C3C=CC21C` (stereo partly specified) stands 1.5.

`CCC12C=CC3=C4CCC(=O)C=C4C[C@@H](C)C3C1CC[C@]2(C)O` (stereo partly specified) had a Relative binding affinity of 145. In the case of `CC(=O)[C@@]1(C)CCC2C3CCC4=CC(=O)CCC4=C3C=CC21C` (stereo partly specified), the Relative binding affinity is 2.4. As for `CC1CC2=C3C=CC4(C)C(CC[C@]4(C)O)C3CCC2=CC1=O` (stereo partly specified), the Relative binding affinity was 1.5.

`C[C@]1(O)CC[C@H]2[C@@H]3CCC4=CC(=O)CC[C@@H]4[C@H]3CC[C@@]21C` registered a Relative binding affinity of 1.5. To `C[C@]1(O)CC[C@H]2[C@@H]3CCC4=CC(=O)CCC4=C3C=C[C@@]21C` (stereo in doubt; 12) belongs 26. In the case of `CC12CCC3C4CCC(=O)C=C4CCC3C1CC[C@@]21CCS(=O)O1` (stereo partly specified), the Relative binding affinity came to 0.4. In turn, `CC12C=CC3=C4CC(=O)CC=C4CCC3C1CC[C@]2(C)O` (stereo partly specified) returned a Relative binding affinity of 68. To `CC1(C)CC2=C3C=CC4(C)C(CC[C@]4(C)O)C3CCC2=CC1=O` (stereo partly specified) belongs 0.4; to `CC12C=CC3=C4CCC(=O)C=C4CCC3C1CC[C@@]21CCS(=O)O1` (stereo partly specified), 35; to `C[C@@H]1CC2=CC(=O)CCC2=C2CCC3(C)C(CC[C@]3(C)O)C21` (stereo partly specified), 6.1.

For the compound `CCC12CCC3=C4CCC(=O)C=C4CCC3C1CC[C@@H]2O` (stereo partly specified), the Relative binding affinity was 5.1. Consider `CC12CCC3=C4CCC(=O)C=C4CCC3C1CC[C@@]21CCS(=O)O1` (stereo partly specified), for which the Relative binding affinity was found to be 23.

Turning to `C#C[C@]1(O)CCC2C3CCC4=CC(=O)CCC4C3CCC21CCC` (stereo partly specified), the Relative binding affinity amounted to 9.8. `C#C[C@]1(O)CCC2C3CCC4=CC(=O)CCC4=C3CCC21C` (stereo partly specified) came in with a Relative binding affinity of 5.7.

For the compound `CC(=O)[C@@]1(C)CCC2C3CCC4=CC(=O)CCC4=C3CCC21C` (stereo partly specified), the Relative binding affinity came to 4.5. For the compound `CCC12C=CC3=C4CCC(=O)C=C4CCC3C1CC[C@]2(C)O` (stereo partly specified), the Relative binding affinity is 155. To `CCCC12CCC3C4CCC(=O)C=C4CCC3C1CC[C@@H]2O` (stereo partly specified) belongs 2.1; to `CC(=O)[C@H]1CC[C@H]2[C@@H]3CCC4=CC(=O)CC[C@@H]4[C@H]3CC[C@]12C`, 0.6; to `CC12CCC3=C4CCC(=O)C=C4CCC3C1CC[C@@]21CCC(=O)O1` (stereo partly specified), 17. Consider `CCCC12CCC3=C4CCC(=O)C=C4CCC3C1CC[C@@H]2O` (stereo partly specified), for which the Relative binding affinity was determined as 1.9.

The compound `CC12C=CC3=C4CCC(=O)C=C4CCC3C1CC[C@@]21CCC(=O)O1` (stereo partly specified) yielded a Relative binding affinity of 62.

The compound `C[C@]12CC[C@H]3[C@@H](CCC4=CC(=O)CC[C@@H]43)[C@@H]1CC[C@@H]2O` showed a Relative binding affinity of 0.5.
